ChEMBL document CHEMBL4339223, “Polycyclic Maleimide-based Scaffold as New Privileged Structure for Navigating the Cannabinoid System Opportunities” (ACS Med Chem Lett, 2019)
The source made the active and inactive calls. No cut-off for these calls is given here.

What was measured:
[1] = target: T1, Cannabinoid receptor 1 (Homo sapiens, UniProt P21554); assay: Displacement of [3H]-CP55940 from human recombinant cannabinoid CB1 receptor expressed in HEK293 cell membranes incubated for 90 mins
In short: (§1)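 Competition binding against [3H]-CP55940 on human recombinant CB1 or CB2 receptor, with increasing concentrations of test compound. IC50 was obtained by nonlinear regression of the inhibition of radioligand binding. Ki was calculated with the Cheng–Prusoff equation, and only where IC50 was below 10 μM.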

[2] = target: T1, Cannabinoid receptor 1; assay: Displacement of [3H]-CP55940 from human recombinant cannabinoid CB1 receptor expressed in HEK293 cell membranes incubated for 90 mins by Cheng-Prusoff equation analysis; in short: as §1
[3] = target: T2, Cannabinoid receptor 2 (Homo sapiens, UniProt P34972); assay: Displacement of [3H]-CP55940 from human recombinant cannabinoid CB2 receptor expressed in HEK293 cell membranes incubated for 90 mins; in short: as §1
T2 sequence (P34972 whole entry): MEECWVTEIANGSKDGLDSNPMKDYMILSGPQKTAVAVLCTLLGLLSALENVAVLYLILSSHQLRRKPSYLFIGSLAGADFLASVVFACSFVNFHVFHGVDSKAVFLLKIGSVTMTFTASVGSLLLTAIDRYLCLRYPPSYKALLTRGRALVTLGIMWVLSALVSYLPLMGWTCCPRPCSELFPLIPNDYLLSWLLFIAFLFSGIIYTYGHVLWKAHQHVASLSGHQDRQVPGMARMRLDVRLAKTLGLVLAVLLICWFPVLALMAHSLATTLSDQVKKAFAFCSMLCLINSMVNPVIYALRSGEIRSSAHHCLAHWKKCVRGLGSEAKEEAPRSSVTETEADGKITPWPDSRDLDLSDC

[4] = target: T2, Cannabinoid receptor 2; assay: Displacement of [3H]-CP55940 from human recombinant cannabinoid CB2 receptor expressed in HEK293 cell membranes incubated for 90 mins by Cheng-Prusoff equation analysis; in short: as §1
[5] = target: T2, Cannabinoid receptor 2; assay: (§2) Noncompetitive antagonist activity at human recombinant cannabinoid CB2 receptor expressed in CHOK1 cells assessed as inhibition of NKH-477-induced cAMP accumulation pre-incubated for 15 mins before NKH-477 stimulation for 30 mins by chemiluminescent detection based cAMP Hunter assay; assay type: functional, cell-based
[6] = target: T2, Cannabinoid receptor 2; assay: as §2, with “accumulation by measuring parallel shifts of NKH-477 concentration-response curves” for “accumulation”, “assay based Schild plot analysis” for “assay”; assay type: functional, cell-based
In short: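 Functional cAMP assay under NKH-477 (water-soluble forskolin analog) stimulation. JWH-133 concentration–response curves were run alone and with several concentrations of the antagonist. The concentration ratio was taken as EC50 of JWH-133 with antagonist divided by the concentration giving the same response without it. log(CR–1) was plotted against log antagonist concentration, and the Schild slope came from linear regression.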

[7] = Inhibition of calcium channel in human SH-SY5Y cells assessed as blockade of 70 mM potassium-evoked depolarization-induced Ca2+ entry; assay type: cell-based
[8] = target: Glycogen synthase kinase-3 beta (Homo sapiens, UniProt P49841); assay: inhibition of GSK3beta (unknown origin) by LANCE Ultra TR-FRET assay
Glycogen synthase kinase-3 beta, sequence (P49841 whole entry): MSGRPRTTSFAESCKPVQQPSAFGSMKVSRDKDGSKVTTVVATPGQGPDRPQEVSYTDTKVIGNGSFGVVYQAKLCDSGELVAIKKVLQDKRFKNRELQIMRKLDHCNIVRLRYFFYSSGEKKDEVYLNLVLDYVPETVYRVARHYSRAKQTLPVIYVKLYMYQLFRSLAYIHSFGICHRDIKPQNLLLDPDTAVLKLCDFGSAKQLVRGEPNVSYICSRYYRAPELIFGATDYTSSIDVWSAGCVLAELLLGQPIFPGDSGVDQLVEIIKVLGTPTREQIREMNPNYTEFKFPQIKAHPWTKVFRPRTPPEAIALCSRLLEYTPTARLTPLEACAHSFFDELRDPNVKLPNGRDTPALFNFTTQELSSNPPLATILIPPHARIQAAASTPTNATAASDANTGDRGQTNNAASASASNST

[9] = target: T2, Cannabinoid receptor 2; assay: Activity at human recombinant cannabinoid CB2 receptor expressed in CHOK1 cells assessed as induction of cAMP content back to basal condition up to 25 uM pre-incubated for 15 mins before NKH-477 stimulation for 30 mins by chemiluminescent detection based cAMP Hunter assay; assay type: functional, cell-based

T1 sequence (P21554 whole entry): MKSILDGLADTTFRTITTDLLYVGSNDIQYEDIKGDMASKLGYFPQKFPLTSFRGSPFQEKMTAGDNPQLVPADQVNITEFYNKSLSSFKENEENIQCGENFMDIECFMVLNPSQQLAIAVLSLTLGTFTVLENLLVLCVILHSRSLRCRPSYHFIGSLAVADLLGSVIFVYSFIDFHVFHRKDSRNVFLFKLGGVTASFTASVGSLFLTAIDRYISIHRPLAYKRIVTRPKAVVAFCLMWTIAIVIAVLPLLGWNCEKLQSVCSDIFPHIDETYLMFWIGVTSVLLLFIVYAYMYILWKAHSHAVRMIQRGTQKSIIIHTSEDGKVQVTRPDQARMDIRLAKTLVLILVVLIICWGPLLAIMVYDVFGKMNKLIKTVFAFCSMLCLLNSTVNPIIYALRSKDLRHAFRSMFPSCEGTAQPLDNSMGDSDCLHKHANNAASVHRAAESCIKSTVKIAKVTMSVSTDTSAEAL

| Activity [9] | Structure (SMILES) | IC50 [1] | Ki [2] | IC50 [3] | Ki [4] | Activity [5] | Activity [6] | inhibition (INH) [7] | inhibition (INH) [8] |
| --- | --- | --- | --- | --- | --- | --- | --- | --- | --- |
|  | CCCCCCCOCC12c3ccccc3C(c3ccccc31)C1C(=O)NC(=O)C12 (configuration not stated) | > 10 µM | > 10 µM | 0.9 µM | 0.23 µM | Active | Active | Not Active | Not Active |
|  | CCCCCCN1C(=O)C2C3c4ccccc4C(C)(c4ccccc43)C2C1=O (configuration not stated) | > 10 µM | > 10 µM | 3.93 µM | 1.01 µM |  |  |  |  |
|  | CCCCCCCNCC12c3ccccc3C(c3ccccc31)C1C(=O)N(CCCCCCC)C(=O)C12 (configuration not stated) | > 10 µM | > 10 µM | > 10 µM | > 10 µM |  |  |  |  |
|  | CCCCCCCCN1C(=O)C2C3c4ccccc4C(c4ccccc43)C2C1=O (configuration not stated) | > 10 µM | > 10 µM | 8.74 µM | 2.22 µM |  |  |  |  |
|  | CCCCCCCN1C(=O)C2C3c4ccccc4C(C)(c4ccccc43)C2C1=O (configuration not stated) | > 10 µM | > 10 µM | 3.86 µM | 0.98 µM |  |  |  |  |
|  | CCCCCCCN1C(=O)C2C3c4ccccc4C(Cl)(c4ccccc43)C2C1=O (configuration not stated) | > 10 µM | > 10 µM | 9.88 µM | 2.51 µM |  |  |  |  |
|  | CCCCCCCOCC12c3ccccc3C(c3ccccc31)C1C(=O)N(CCCCCCC)C(=O)C12 (configuration not stated) | > 10 µM | > 10 µM | > 10 µM | > 10 µM |  |  |  |  |
|  | CCCCCCCN1C(=O)C2C3c4ccccc4C(c4cc(Cl)ccc43)C2C1=O (configuration not stated) | > 10 µM | > 10 µM | 6.85 µM | 1.74 µM |  |  |  |  |
|  | CCCCCCCN1C(=O)C2C3c4ccccc4C(Br)(c4ccccc43)C2C1=O (configuration not stated) | > 10 µM | > 10 µM | > 10 µM | > 10 µM |  |  |  |  |
|  | CCCCCCCNCC12c3ccccc3C(c3ccccc31)C1C(=O)NC(=O)C12 (configuration not stated) | > 10 µM | > 10 µM | 3.93 µM | 1.01 µM |  |  |  |  |
|  | CCCCCCCN1C(=O)C2C3c4ccccc4C(c4ccccc43)C2C1=O (configuration not stated) | 9.35 µM | 3.77 µM | 7.94 µM | 2.01 µM |  |  |  |  |
| inactive | CCCCCCN1C(=O)C2C3c4ccccc4C(c4ccccc43)C2C1=O (configuration not stated) | > 10 µM | > 10 µM | 8.14 µM | 2.06 µM |  |  |  |  |
|  | O=C1NC(=O)C2C3c4ccccc4C(c4ccccc43)C12 (configuration not stated) | > 10 µM | > 10 µM | > 10 µM | > 10 µM |  |  |  |  |
